The record followed here is PubChem BioAssay AID624363 (Broad Institute, 2012).

Where “and” joins values, the source holds several entries; their conditions need not be identical. Equal values may be shown once. Calls of active or inactive are those of the source.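 Rule for the calls: active = in every test run, a falling-signal curve whose half-maximal concentration is at most twice the top tested dose; inconclusive = runs disagree, flat fit at 30 to 70% inhibition, or poor fit; inactive = every test run inactive.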

By AC50 is commonly meant the concentration giving half of the maximal activity seen.

One experiment deals with SK-MEL-5 TRPM1 promoter luciferase reporter, 24 h. The experiment is described as follows: MITF transcriptional activity inhibition, TRPM1 luciferase – cell-based, SK-MEL-5, dry powder, set 5, dose response (AID 624363).
Conditions: not given
In a few lines: (§1)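 Assay system: SK-MEL-5 melanoma line with stable TRPM1 promoter–luciferase reporter; buffer or medium: phenol red-free DMEM, 10% FBS; compound: pin-transferred compounds; incubation: compound exposure 24 h at 37 °C, one day after plating; detection: SteadyGlo luciferase luminescence after 5 min at room temperature; control set: parthenolide 27 µM positive control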
Turning to `COc1ccc(S(=O)(=O)N(C(C)=O)c2ccc(OC(C)=O)c3ccccc23)cc1[N+](=O)[O-]`, the AC50 was 6.42 µM.
Regarding `CN1CCN(C2=C(NS(=O)(=O)c3ccc(Br)cc3)C(=O)c3ccccc3C2=O)CC1`, the AC50 was 7.58 µM.
In the case of `O=C(NC1=C(c2ccc(OC(F)(F)F)cc2)C(=O)c2ccccc2C1=O)c1ccco1`, the AC50 is 20.9 µM.
`CN1CCN(C2=C(NS(=O)(=O)c3ccccc3)C(=O)c3ccccc3C2=O)CC1`: the AC50 is 1.09 µM.
On to `C[C@@H](NC1=C(Nc2ccccc2)C(=O)c2ccccc2C1=O)c1ccccc1`, for which the AC50 was 13.4 µM.
With `NC1=CC(=O)c2ccccc2C1=O`, the half-maximal activity concentration (AC50) was 1.06 µM.
On the same count and under the same terms, as for `CN1CCN(C2=C(NS(=O)(=O)c3ccc(Br)s3)C(=O)c3ccccc3C2=O)CC1`, the figure is 1.98 µM.
Same read-out and setting: as for `C=CCNC1=C(Cl)C(=O)c2ccccc2C1=O`, the figure is 0.799 µM and 1.88 µM; as for `O=C1C(NS(=O)(=O)c2cccs2)=C(N2CCOCC2)C(=O)c2ccccc21`, 12.4 µM; as for `O=C1C(NS(=O)(=O)c2ccc(Br)s2)=C(N2CCSCC2)C(=O)c2ccccc21`, 22.7 µM.
In the case of `O=C(NC1=C(N2CCOCC2)C(=O)c2ccccc2C1=O)c1ccc(Br)cc1`, the AC50 is 12.5 µM.
As for `CCN(CC)CCCCNC1=C(Nc2ccccc2)C(=O)c2ccccc2C1=O`, the AC50 was 4.14 µM.
Same read-out and setting: then `CCN1CCN(C2=C(NS(=O)(=O)c3ccc(Br)s3)C(=O)c3ccccc3C2=O)CC1`, with 3.89 µM.
As for `CCN(CC)CCCNC1=C(Nc2ccccc2)C(=O)c2ccccc2C1=O`, the AC50 is 2.17 µM.
In the case of `CCN(CC)CCCNC1=C(N(C)C(C)=O)C(=O)c2ccccc2C1=O`, the AC50 was 0.305 µM.
With `C=CCNC1=C(N(C)C(C)=O)C(=O)c2ccccc2C1=O`, the AC50 was 0.0923 µM.
As for `O=C(NC1=C(c2ccccc2)C(=O)c2ccccc2C1=O)c1ccccc1`, the AC50 is 6.93 µM.
Still for that read-out and setting: then `CCN1CCN(C2=C(NS(=O)(=O)c3ccc(Br)cc3)C(=O)c3ccccc3C2=O)CC1`, with 8.69 µM; and `CC(=O)N(C)C1=C(N2CCN(C)CC2)C(=O)c2ccccc2C1=O`, with 0.404 µM; and `COc1ccc(C(=O)NC2=C(c3ccc(OC)cc3)C(=O)c3ccccc3C2=O)cc1`, with 7.11 µM.
As to `O=C1C(NCCCN2CCOCC2)=C(Nc2ccccc2)C(=O)c2ccccc21`, the AC50 is 3.7 µM.
Turning to `NC1=C(NS(=O)(=O)c2ccc(Br)s2)C(=O)c2ccccc2C1=O`, the AC50 was 17.5 µM.
Consider `O=C1C=C(NS(=O)(=O)c2cccs2)C(=O)c2ccccc21`, for which the AC50 was 1.71 µM.
Turning to `CC(=O)NC1=C(c2cccc(Cl)c2)C(=O)c2ccccc2C1=O`, the AC50 was 3.67 µM.
Take `NC1=C(NS(=O)(=O)c2ccccc2)C(=O)c2ccccc2C1=O`: the AC50 is 4.31 µM.
As to `O=C1C(Nc2ccccc2)=C(N2CCN(c3ccccc3)CC2)C(=O)c2ccccc21`, the AC50 was 12.1 µM.
Take `CN1CCN(C2=C(Nc3ccccc3)C(=O)c3ccccc3C2=O)CC1`: the AC50 was 7.78 µM.
For the compound `O=C1C(NS(=O)(=O)c2ccccc2)=C(N2CCOCC2)C(=O)c2ccccc21`, the AC50 is 19.3 µM.
Consider `CCN1CCN(C2=C(N(C)C(C)=O)C(=O)c3ccccc3C2=O)CC1`, for which the AC50 was 0.318 µM.
For the compound `CC1CCN(CC(CS(=O)(=O)c2ccc([N+](=O)[O-])cc2)N2CCC(C)CC2)CC1` (stereo not given), the AC50 was 2.71 µM.
For `O=C(NC1=C(c2ccc(OC(F)(F)F)cc2)C(=O)c2ccccc2C1=O)c1ccccc1`, the AC50 is 18.9 µM.
`COC1=C(NS(=O)(=O)c2cccs2)C(=O)c2ccccc2C1=O`: the AC50 was 17.5 µM.
On to `O=C1C(Nc2ccccc2)=C(c2ccccc2)C(=O)c2ccccc21`, for which the AC50 was 4.49 µM.
Regarding `O=C1C=C(NS(=O)(=O)c2ccccc2)C(=O)c2ccccc21`, the AC50 is 7.45 µM.
Regarding `O=C1C(Nc2ccccc2)=C(N2CCSCC2)C(=O)c2ccccc21`, the AC50 is 9.7 µM.
In the case of `NC1=C(NS(=O)(=O)c2cccs2)C(=O)c2ccccc2C1=O`, the AC50 was 4.17 µM.
The same measure, in the same setting: then `CC(=O)NC1=C(c2ccc(Cl)cc2)C(=O)c2ccccc2C1=O`, with 3.45 µM.
As to `CC(=O)N(C)C1=C(N2CCCCC2)C(=O)c2ccccc2C1=O`, the half-maximal activity concentration (AC50) was 0.796 µM.
For `NC1=C(c2ccccc2)C(=O)c2ccccc2C1=O`, the AC50 is 4.34 µM.

Test system in a further experiment: not listed separately
The experiment is described as above. The conditions noted are these: SK-MEL-5 TRPM1 promoter luciferase reporter, 24 h; at 35 µM (top of the series). In a few lines:
as §1
Background: A reporter such as luciferase makes a cellular process visible.
For the compound `O=C(NC1=C(N2CCN(c3ccccc3)CC2)C(=O)c2ccccc2C1=O)c1ccccc1`, the activity change, negative = inhibition was -32.8% (inactive).
For `COc1ccc(C2=C(NC(=O)c3ccc4ccccc4c3)C(=O)c3ccccc3C2=O)cc1`, the activity change, negative = inhibition was -15.2% (inactive).
Turning to `COc1ccc(C2=C(NC(=O)c3ccc(OC)cc3-c3cccc(OC)c3)C(=O)c3ccccc3C2=O)cc1`, the activity change, negative = inhibition is -14.7% (inactive).
On to `O=C1C(NS(=O)(=O)c2ccc(Br)cc2)=C(N2CCN(c3ccccc3)CC2)C(=O)c2ccccc21`, for which the activity change, negative = inhibition was -44.3% (inactive).
Regarding `C=CCNC1=C(NCC=C)C(=O)c2ccccc2C1=O`, the activity change, negative = inhibition was -12.8% (inactive).
Take `O=C(NC1=C(c2ccc(Oc3ccccc3)cc2)C(=O)c2ccccc2C1=O)c1ccccc1`: the activity change, negative = inhibition is -5.77% (inactive).
